According to ChEMBL document CHEMBL1156777, “Synthesis and antiprotozoal activity of cationic 1,4-diphenyl-1H-1,2,3-triazoles” (J Med Chem, 2010):

Legend:
L6 = assay: Cytotoxicity against rat L6 cells after 70 hrs by alamar blue assay; type: cell-based; details: L6, 70 h
Outline: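 Cells were exposed to serial dilutions for 70 h at 37 °C, 5% CO₂, then given resazurin for 2–3 h. IC50 came from sigmoidal curves; two independent runs in duplicate. Top concentration was 90 μg/mL, converted to μM by molecular weight.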

[1] = tested on: Trypanosoma brucei rhodesiense; assay: Antitrypanosomal activity against Trypanosoma brucei rhodesiense STIB900 after 70 hrs by alamar blue assay; type: functional, organism-based; details: STIB900, 70 h
[2] = Selectivity index, ratio of IC50 for rat L6 cells to IC50 for Trypanosoma brucei rhodesiense STIB900; type: toxicity, cell-based; details: read-out: Ratio IC50
Outline: (§1)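 Each index is L6 IC50 divided by parasite IC50. L6 values are from the 70 h resazurin assay. T. b. rhodesiense STIB900 values are from the 70 h resazurin assay. P. falciparum K1 values are from erythrocytic-stage [³H]-hypoxanthine incorporation: 48 h drug exposure, then 24 h with label. L. donovani values are from the 72 h axenic amastigote CellTiter assay.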

Plasmodium falciparum = assay: Antiplasmodial activity against chloroquine-resistant Plasmodium falciparum K1 infected in human erythrocytes after 48 hrs assessed as [3H]hypoxanthine incorporation by liquid scintillation counting; type: functional, organism-based
[3] = Selectivity index, ratio of IC50 for rat L6 cells to IC50 for Plasmodium falciparum K1; type: toxicity, cell-based; details: read-out: Ratio IC50; outline: as §1
Leishmania donovani = assay: Antileishmanial activity against Leishmania donovani MHOM/SD/62/1S-CL2D; type: functional, organism-based
Outline: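 Axenic amastigotes (MHOM/SD/62/1S-CL2_D) adapted from promastigotes and grown in amastigote medium at 37 °C. 6 × 10⁴ parasites per well were exposed to 2-fold serial dilutions for 72 h at 37 °C in humidified 5% CO₂. Growth was read with tetrazolium CellTiter reagent as absorbance at 490 nm. IC50 came from a four-parameter dose–response fit; duplicate determinations were averaged.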

Mus musculus = assay: Toxicity in NMRI mouse infected with Trypanosoma brucei rhodesiense STIB900 assessed as survival at 5 mg/kg, ip after administered for 4 consecutive days from day 3 postinfection measured after 7 to 30 days; type: organism-based; design: dose 5 mg/kg, route intraperitoneal; details: in vivo
Outline: (§2)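 Female NMRI mice infected ip with 2 × 10⁴ STIB900 bloodstream forms. Groups of four dosed ip daily on days 3–6 postinfection; compounds in DMSO diluted with water to 10% final DMSO. Untreated infected controls. Tail-blood parasitaemia checked on days 7 and 10, twice weekly to day 30, then weekly to day 60. Relapse day recorded for mean relapse day; cure means parasite-free survival to day 60.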

[4] = tested on: Trypanosoma brucei rhodesiense; assay: Antitrypanosomal activity against Trypanosoma brucei rhodesiense STIB900 infected in NMRI mouse assessed as mean parasitemia relaps day at 5 mg/kg, ip; type: functional; details: route intraperitoneal; outline: as §2
[5] = Selectivity index, ratio of IC50 for rat L6 cells to IC50 for Leishmania donovani MHOM/SD/62/1S-CL2D; type: toxicity, cell-based; details: read-out: Ratio IC50; outline: as §1

Cl.Cl.c1cc(-c2cn(-c3ccc(C4=NCCN4)cc3)nn2)ccc1C1=NCCN1
IC50 (L6): 101000 nM | IC50 [1]: 53 nM | selectivity ratio [2]: 1910 | IC50 (Plasmodium falciparum): 2 nM | selectivity ratio [3]: 50500 | IC50 (Leishmania donovani): > 100000 nM | Activity (Mus musculus): Toxic | Activity [4]: 8 days

Cl.Cl.N=C(N)c1ccc(-n2cc(-c3cccc(C(=N)N)c3)nn2)cc1
IC50 (L6): 8600 nM | IC50 [1]: 8 nM | selectivity ratio [2]: 1080 | IC50 (Plasmodium falciparum): 3 nM | selectivity ratio [3]: 2870 | IC50 (Leishmania donovani): 12000 nM | selectivity ratio [5]: < 1 | Activity [4]: 17.33 days

CC(C)NC(=N)c1ccc(-c2cn(-c3ccc(C(=N)NC(C)C)cc3)nn2)cc1.Cl.Cl
IC50 (L6): > 183000 nM | IC50 [1]: 201 nM | selectivity ratio [2]: > 910 | IC50 (Plasmodium falciparum): 5 nM | selectivity ratio [3]: > 36600 | IC50 (Leishmania donovani): 25000 nM | selectivity ratio [5]: > 7 | Activity [4]: 8 days

Cl.Cl.N=C(N)c1cccc(-c2cn(-c3ccc(C(=N)N)cc3O)nn2)c1
IC50 (L6): > 209000 nM | IC50 [1]: 175 nM | selectivity ratio [2]: > 1190 | selectivity ratio [3]: > 1190 | IC50 (Leishmania donovani): > 100000 nM | Activity (Mus musculus): Toxic | Activity [4]: 14 days

Cl.Cl.N=C(N)c1cccc(-n2cc(-c3ccc(C(=N)N)cc3O)nn2)c1
IC50 (L6): > 210000 nM | IC50 [1]: 8 nM | selectivity ratio [2]: > 26200 | IC50 (Plasmodium falciparum): 7 nM | selectivity ratio [3]: > 30000 | IC50 (Leishmania donovani): 8000 nM | selectivity ratio [5]: > 26 | Activity [4]: 39 days

COc1ccc(C(=N)N)cc1-n1cc(-c2ccc(C(=N)N)cc2)nn1.Cl.Cl
IC50 (L6): > 201000 nM | IC50 [1]: 16 nM | selectivity ratio [2]: > 12600 | IC50 (Plasmodium falciparum): 17 nM | selectivity ratio [3]: > 11800 | IC50 (Leishmania donovani): 31000 nM | selectivity ratio [5]: > 6 | Activity [4]: 23 days

Cl.Cl.N=C(N)c1cccc(-n2cc(-c3cc(C(=N)N)ccc3O)nn2)c1
IC50 (L6): > 136000 nM | IC50 [1]: 174 nM | selectivity ratio [2]: > 782 | IC50 (Plasmodium falciparum): 36 nM | selectivity ratio [3]: > 3780 | IC50 (Leishmania donovani): 20000 nM | selectivity ratio [5]: > 7 | Activity (Mus musculus): Toxic | Activity [4]: 14.75 days

Cl.Cl.Oc1ccc(C2=NCCN2)cc1-c1cn(-c2ccc(C3=NCCN3)cc2)nn1
IC50 (L6): > 190000 nM | IC50 [1]: 43 nM | selectivity ratio [2]: > 4420 | IC50 (Plasmodium falciparum): 9 nM | selectivity ratio [3]: > 21100 | IC50 (Leishmania donovani): 43000 nM | selectivity ratio [5]: > 4 | Activity (Mus musculus): Toxic | Activity [4]: 10.75 days

Cl.Cl.N=C(N)c1cccc(-c2cn(-c3cccc(C(=N)N)c3)nn2)c1
IC50 (L6): 219000 nM | IC50 [1]: 83 nM | selectivity ratio [2]: 2640 | IC50 (Plasmodium falciparum): 21 nM | selectivity ratio [3]: 10400 | IC50 (Leishmania donovani): 48000 nM | selectivity ratio [5]: 5 | Activity (Mus musculus): Toxic | Activity [4]: 10 days

CC(C)NC(=N)c1cccc(-n2cc(-c3ccc(C(=N)NC(C)C)cc3O)nn2)c1.Cl.Cl
IC50 (L6): > 175000 nM | IC50 [1]: 77 nM | selectivity ratio [2]: > 2270 | IC50 (Plasmodium falciparum): 49 nM | selectivity ratio [3]: > 3570 | IC50 (Leishmania donovani): > 100000 nM | Activity [4]: 18 days

Cl.Cl.N=C(N)c1ccc(-n2cc(-c3cc(C(=N)N)ccc3O)nn2)cc1
IC50 (L6): > 219000 nM | IC50 [1]: 6 nM | selectivity ratio [2]: > 36500 | IC50 (Plasmodium falciparum): 22 nM | selectivity ratio [3]: > 9960 | IC50 (Leishmania donovani): > 50000 nM | Activity (Mus musculus): Non-toxic

COc1cc(C(=N)N)ccc1-n1cc(-c2cccc(C(=N)N)c2)nn1.Cl.Cl
IC50 (L6): > 192000 nM | IC50 [1]: 11 nM | selectivity ratio [2]: > 17500 | IC50 (Plasmodium falciparum): 25 nM | selectivity ratio [3]: > 7680 | IC50 (Leishmania donovani): 33000 nM | selectivity ratio [5]: > 6 | Activity (Mus musculus): Toxic | Activity [4]: 13 days

COc1ccc(C(=N)N)cc1-n1cc(-c2cccc(C(=N)N)c2)nn1.Cl.Cl
IC50 (L6): > 224000 nM | IC50 [1]: 47 nM | selectivity ratio [2]: > 4770 | IC50 (Plasmodium falciparum): 28 nM | selectivity ratio [3]: > 8000 | IC50 (Leishmania donovani): > 100000 nM | Activity (Mus musculus): Toxic | Activity [4]: 17 days

COc1cc(C(=N)NC(C)C)ccc1-c1cn(-c2cccc(C(=N)NC(C)C)c2)nn1
IC50 (L6): > 170000 nM | IC50 [1]: 703 nM | selectivity ratio [2]: > 242 | IC50 (Plasmodium falciparum): 34 nM | selectivity ratio [3]: > 5000 | IC50 (Leishmania donovani): 32000 nM | selectivity ratio [5]: > 5

COc1cc(C(=N)N)ccc1-c1cn(-c2ccc(C(=N)N)cc2)nn1.Cl.Cl
IC50 (L6): 59400 nM | IC50 [1]: 31 nM | selectivity ratio [2]: 1920 | IC50 (Plasmodium falciparum): 2 nM | selectivity ratio [3]: 29700 | IC50 (Leishmania donovani): 13000 nM | selectivity ratio [5]: 5 | Activity [4]: 60 days

Cl.Cl.N=C(N)c1ccc(-c2cn(-c3cccc(C(=N)N)c3)nn2)cc1
IC50 (L6): 86000 nM | IC50 [1]: 6 nM | selectivity ratio [2]: 14300 | IC50 (Plasmodium falciparum): 4 nM | selectivity ratio [3]: 21500 | IC50 (Leishmania donovani): 17000 nM | selectivity ratio [5]: 5 | Activity [4]: 18 days

COc1ccc(C2=NCCN2)cc1-c1cn(-c2ccc(C3=NCCN3)cc2)nn1.Cl.Cl
IC50 (L6): > 188000 nM | IC50 [1]: 21 nM | selectivity ratio [2]: > 8950 | IC50 (Plasmodium falciparum): 10 nM | selectivity ratio [3]: > 18800 | IC50 (Leishmania donovani): > 100000 nM | Activity (Mus musculus): Toxic | Activity [4]: 26 days

COc1ccc(C(=N)N)cc1-c1cn(-c2ccc(C(=N)N)cc2)nn1.Cl.Cl
IC50 (L6): > 198000 nM | IC50 [1]: 8 nM | selectivity ratio [2]: > 24800 | IC50 (Plasmodium falciparum): 7 nM | selectivity ratio [3]: > 28300 | IC50 (Leishmania donovani): 4300 nM | selectivity ratio [5]: > 46 | Activity [4]: 15.5 days

Cl.Cl.N=C(N)c1ccc(-n2cc(-c3ccc(C(=N)N)cc3O)nn2)cc1
IC50 (L6): 49300 nM | IC50 [1]: 16 nM | selectivity ratio [2]: 3080 | IC50 (Plasmodium falciparum): 2 nM | selectivity ratio [3]: 24600 | IC50 (Leishmania donovani): 4300 nM | selectivity ratio [5]: 11 | Activity (Mus musculus): Non-toxic

CC(C)NC(=N)c1ccc(-n2cc(-c3cc(C(=N)NC(C)C)ccc3O)nn2)cc1.Cl
IC50 (L6): > 179000 nM | IC50 [1]: 116 nM | selectivity ratio [2]: > 1540 | IC50 (Plasmodium falciparum): 28 nM | selectivity ratio [3]: > 6390 | IC50 (Leishmania donovani): > 100000 nM | Activity (Mus musculus): Toxic | Activity [4]: 28.75 days

COc1cc(C(=N)N)ccc1-n1cc(-c2ccc(C(=N)N)cc2)nn1.Cl.Cl
IC50 (L6): > 183000 nM | IC50 [1]: 38 nM | selectivity ratio [2]: > 4820 | IC50 (Plasmodium falciparum): 9 nM | selectivity ratio [3]: > 20300 | IC50 (Leishmania donovani): > 40000 nM | Activity (Mus musculus): Toxic | Activity [4]: 34 days

CC(C)NC(=N)c1ccc(-n2cc(-c3ccc(C(=N)NC(C)C)cc3O)nn2)cc1.Cl.Cl
IC50 (L6): > 180000 nM | IC50 [1]: 37 nM | selectivity ratio [2]: > 4860 | IC50 (Plasmodium falciparum): 7 nM | selectivity ratio [3]: > 25700 | IC50 (Leishmania donovani): > 50000 nM | Activity (Mus musculus): Non-toxic

CC(C)NC(=N)c1ccc(-c2cn(-c3cccc(C(=N)NC(C)C)c3)nn2)cc1
IC50 (L6): 193000 nM | IC50 [1]: 462 nM | selectivity ratio [2]: 418 | IC50 (Plasmodium falciparum): 43 nM | selectivity ratio [3]: 4490 | IC50 (Leishmania donovani): 58000 nM | selectivity ratio [5]: 3

Oc1ccc(C2=NCCN2)cc1-c1cn(-c2cccc(C3=NCCN3)c2)nn1
IC50 (L6): > 183000 nM | IC50 [1]: 11700 nM | selectivity ratio [2]: > 16 | IC50 (Plasmodium falciparum): 52 nM | selectivity ratio [3]: > 3520 | IC50 (Leishmania donovani): > 100000 nM

Oc1cc(C2=NCCN2)ccc1-n1cc(-c2ccc(C3=NCCN3)cc2)nn1
IC50 (L6): > 198000 nM | IC50 [1]: 998 nM | selectivity ratio [2]: > 198 | IC50 (Plasmodium falciparum): 41 nM | selectivity ratio [3]: > 4830 | IC50 (Leishmania donovani): > 100000 nM
